Experimental data collected from several papers.
Compare with care: the assays were run in different laboratories. pIC50: −log10 of the molar value.
Mode: inhibitor
BCHE: Cholinesterase (BCHE, Equus caballus, UniProt P81908)

SMILES | target | observed | technique | host | matrix | pIC50
CCN(C)C(=O)Oc1ccc(CCC(=O)N(CC)Cc2ccccc2)cc1OC | BCHE | enzyme activity | Ellman | – | – | 4.90
CN1CC[C@@]2(C)c3cc(OC(=O)Nc4ccccc4)ccc3N(C)[C@@H]12 | Aldehyde dehydrogenase, dimeric NADP-preferring (ALDH3A1, Homo sapiens, UniProt P30838) | enzyme activity | fluorescence | – | – | > 5.00
CC(=O)c1c(C)c2cnc(Nc3ccc(C4CCN(CCS(C)(=O)=O)CC4)cn3)nc2n(C2CCCC2)c1=O | Cytochrome P450 2B6 (CYP2B6, Homo sapiens, UniProt P20813) | enzyme activity | – | human | liver microsomes | < 5.00
CC(C)(C)OC(=O)NC1CCCN(C(=O)/C=C/c2cccc([N+](=O)[O-])c2)C1 (stereo not shown) | BCHE | enzyme activity | Ellman | – | – | < 4.30
O=C(O)C(/C=C/c1c(Cl)cccc1Cl)=N\Nc1nc(-c2ccc(F)cc2)cs1 | BCHE | enzyme activity | – | – | – | 5.39
O=C(N1CCC2(CC1)C[C@H](CN1CCCCS1(=O)=O)CCO2)C1(c2ccccc2)CCCC1 | DHX58 (Homo sapiens, UniProt Q96C10) | ATPase activity | – | – | – | < 4.30
O=C(O)C(/C=C/c1c(Cl)cccc1Cl)=N\Nc1nc(-c2ccc(Br)cc2)cs1 | BCHE | enzyme activity | – | – | – | 5.07
CC(C)(C)OC(=O)NC1CCCN(C(=O)/C=C/c2ccc(Br)cc2)C1 (stereo not shown) | BCHE | enzyme activity | Ellman | – | – | 4.42
COc1cc(/C=C/C(=O)NC2CCN(Cc3ccccc3)CC2)ccc1OC(=O)N(C)C | BCHE | enzyme activity | Ellman | – | – | 5.02
O=C(O)C(/C=C/c1c(Cl)cccc1Cl)=N\Nc1nc(-c2ccc(Cl)cc2)cs1 | BCHE | enzyme activity | – | – | – | 5.13
CC(C)(C)OC(=O)NC1CCCN(C(=O)/C=C/c2cccc(F)c2)C1 (stereo not shown) | BCHE | enzyme activity | Ellman | – | – | 4.81
COc1cc(/C=C/C(=O)NC2CCN(Cc3ccccc3)CC2)ccc1OC(=O)N1CCCC1 | BCHE | enzyme activity | Ellman | – | – | 5.47
CC(C)(C)OC(=O)NC1CCCN(C(=O)C=Cc2ccccc2)C1 (stereo not shown) | BCHE | enzyme activity | Ellman | – | – | 4.36
CN(C)C(=O)Oc1ccc(/C=C/C(=O)NC2CCN(Cc3ccccc3)CC2)cc1 | BCHE | enzyme activity | Ellman | – | – | 4.94
COc1ccc(OC)c(/C=C/C(=O)N2CCCC(NC(=O)OC(C)(C)C)C2)c1 (stereo not shown) | BCHE | enzyme activity | Ellman | – | – | < 4.30
CCN(CC)C(=O)Oc1ccc(/C=C/C(=O)NC2CCN(Cc3ccccc3)CC2)cc1 | BCHE | enzyme activity | Ellman | – | – | 4.82
